Experimental data from ChEMBL document CHEMBL5653631, “A Potent and Selective ULK1 Inhibitor Suppresses Autophagy and Sensitizes Cancer Cells to Nutrient Stress” (iScience, 2018).

Columns and labels:
[1] = target: T1, Testis-specific serine/threonine-protein kinase 3 (Homo sapiens) (UniProt Q96PN8); assay: Inhibition of human recombinant TSSK3 at 40 nM in presence of ATP by radiometric assay relative to control
T1 sequence (whole entry): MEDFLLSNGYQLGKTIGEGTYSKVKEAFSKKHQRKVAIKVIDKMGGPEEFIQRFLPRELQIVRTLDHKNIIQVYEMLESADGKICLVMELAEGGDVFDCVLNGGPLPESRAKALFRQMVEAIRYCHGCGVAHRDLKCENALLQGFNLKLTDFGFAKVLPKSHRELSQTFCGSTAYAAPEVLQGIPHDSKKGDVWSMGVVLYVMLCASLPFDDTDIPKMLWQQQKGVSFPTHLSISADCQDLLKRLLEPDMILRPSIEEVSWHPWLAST

[2] = target: Serine/threonine-protein kinase ATR (Homo sapiens) (UniProt Q13535); assay: Inhibition of human recombinant ATR at 40 nM in presence of ATP by radiometric assay relative to control
Sequence of Serine/threonine-protein kinase ATR (Homo sapiens) (Q13535 whole entry, looked up): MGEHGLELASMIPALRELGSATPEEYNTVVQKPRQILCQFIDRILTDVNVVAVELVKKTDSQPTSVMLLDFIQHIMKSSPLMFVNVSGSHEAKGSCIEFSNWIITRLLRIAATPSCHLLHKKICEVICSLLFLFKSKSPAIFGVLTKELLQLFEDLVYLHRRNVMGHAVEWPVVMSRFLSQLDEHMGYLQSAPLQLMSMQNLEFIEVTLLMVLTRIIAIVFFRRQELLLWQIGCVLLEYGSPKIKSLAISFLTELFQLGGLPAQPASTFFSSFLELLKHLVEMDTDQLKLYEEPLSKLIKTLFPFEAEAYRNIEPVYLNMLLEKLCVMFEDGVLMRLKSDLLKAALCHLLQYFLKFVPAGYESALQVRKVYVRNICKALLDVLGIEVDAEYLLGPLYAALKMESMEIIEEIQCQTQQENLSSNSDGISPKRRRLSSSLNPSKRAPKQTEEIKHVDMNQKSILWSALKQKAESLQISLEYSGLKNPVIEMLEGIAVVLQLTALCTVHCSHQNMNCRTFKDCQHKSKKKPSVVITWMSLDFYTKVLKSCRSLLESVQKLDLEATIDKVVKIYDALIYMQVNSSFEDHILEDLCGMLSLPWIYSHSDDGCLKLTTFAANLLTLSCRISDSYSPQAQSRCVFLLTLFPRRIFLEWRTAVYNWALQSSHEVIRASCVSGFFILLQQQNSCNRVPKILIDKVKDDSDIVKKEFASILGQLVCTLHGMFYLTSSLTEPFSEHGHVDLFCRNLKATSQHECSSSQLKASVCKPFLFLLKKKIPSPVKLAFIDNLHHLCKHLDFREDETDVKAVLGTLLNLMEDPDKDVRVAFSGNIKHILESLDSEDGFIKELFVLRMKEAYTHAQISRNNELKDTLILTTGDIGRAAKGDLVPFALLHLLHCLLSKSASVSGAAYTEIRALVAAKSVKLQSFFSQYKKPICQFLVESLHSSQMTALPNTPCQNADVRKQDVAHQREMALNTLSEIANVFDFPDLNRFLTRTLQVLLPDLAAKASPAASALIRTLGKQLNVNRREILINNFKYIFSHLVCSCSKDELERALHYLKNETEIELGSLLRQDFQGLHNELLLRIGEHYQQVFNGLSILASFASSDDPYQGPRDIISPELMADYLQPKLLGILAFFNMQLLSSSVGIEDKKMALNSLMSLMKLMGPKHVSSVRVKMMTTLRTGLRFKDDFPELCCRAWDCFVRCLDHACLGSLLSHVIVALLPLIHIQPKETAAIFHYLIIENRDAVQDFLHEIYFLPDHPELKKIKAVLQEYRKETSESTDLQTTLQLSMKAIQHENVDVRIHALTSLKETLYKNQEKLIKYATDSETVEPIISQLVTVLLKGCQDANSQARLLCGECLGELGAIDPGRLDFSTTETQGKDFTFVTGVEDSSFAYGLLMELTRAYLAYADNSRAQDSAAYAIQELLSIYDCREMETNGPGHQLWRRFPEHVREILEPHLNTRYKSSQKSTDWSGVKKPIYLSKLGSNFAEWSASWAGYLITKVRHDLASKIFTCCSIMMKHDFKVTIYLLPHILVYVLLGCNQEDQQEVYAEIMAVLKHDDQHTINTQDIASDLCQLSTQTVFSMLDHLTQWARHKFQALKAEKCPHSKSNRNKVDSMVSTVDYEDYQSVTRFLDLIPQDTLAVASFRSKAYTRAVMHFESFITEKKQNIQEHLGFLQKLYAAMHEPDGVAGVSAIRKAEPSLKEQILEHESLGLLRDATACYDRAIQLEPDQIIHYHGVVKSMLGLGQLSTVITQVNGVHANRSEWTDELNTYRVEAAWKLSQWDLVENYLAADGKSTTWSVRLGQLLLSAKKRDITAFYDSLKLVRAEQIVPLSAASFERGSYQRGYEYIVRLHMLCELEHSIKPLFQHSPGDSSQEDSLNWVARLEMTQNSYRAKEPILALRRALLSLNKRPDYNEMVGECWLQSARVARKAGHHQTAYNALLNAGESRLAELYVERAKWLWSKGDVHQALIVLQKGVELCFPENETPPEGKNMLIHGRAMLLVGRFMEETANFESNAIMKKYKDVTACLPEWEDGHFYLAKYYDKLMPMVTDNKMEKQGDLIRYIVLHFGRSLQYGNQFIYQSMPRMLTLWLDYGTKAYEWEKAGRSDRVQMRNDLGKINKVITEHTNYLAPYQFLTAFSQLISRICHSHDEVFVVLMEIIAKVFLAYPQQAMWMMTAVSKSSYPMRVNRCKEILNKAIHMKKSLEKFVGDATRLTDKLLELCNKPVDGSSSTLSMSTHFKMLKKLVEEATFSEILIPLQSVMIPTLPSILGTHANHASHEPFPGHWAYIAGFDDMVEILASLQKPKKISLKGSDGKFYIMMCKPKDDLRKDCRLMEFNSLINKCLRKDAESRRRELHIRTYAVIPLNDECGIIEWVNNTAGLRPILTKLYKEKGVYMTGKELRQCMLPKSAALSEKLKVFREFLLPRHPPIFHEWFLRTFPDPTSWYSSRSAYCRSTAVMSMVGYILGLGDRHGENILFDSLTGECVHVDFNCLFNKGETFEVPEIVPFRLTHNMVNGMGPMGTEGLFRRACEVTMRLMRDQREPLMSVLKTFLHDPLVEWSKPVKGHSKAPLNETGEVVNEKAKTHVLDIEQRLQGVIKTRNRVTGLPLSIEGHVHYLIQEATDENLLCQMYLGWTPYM
How it was run: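 Panel of 327 recombinant human kinases, each assayed in vitro by radiometric activity assay in duplicate at a single inhibitor concentration per compound, chosen with reference to its ULK1 inhibition. Activity remaining was expressed as percent of vehicle control, and percent inhibition was calculated as 100 minus percent activity remaining.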

[3] = target: T2, Aurora kinase A (Homo sapiens) (UniProt O14965); assay: Inhibition of human recombinant AurA at 40 nM related to control ULK1
T2 sequence (whole entry): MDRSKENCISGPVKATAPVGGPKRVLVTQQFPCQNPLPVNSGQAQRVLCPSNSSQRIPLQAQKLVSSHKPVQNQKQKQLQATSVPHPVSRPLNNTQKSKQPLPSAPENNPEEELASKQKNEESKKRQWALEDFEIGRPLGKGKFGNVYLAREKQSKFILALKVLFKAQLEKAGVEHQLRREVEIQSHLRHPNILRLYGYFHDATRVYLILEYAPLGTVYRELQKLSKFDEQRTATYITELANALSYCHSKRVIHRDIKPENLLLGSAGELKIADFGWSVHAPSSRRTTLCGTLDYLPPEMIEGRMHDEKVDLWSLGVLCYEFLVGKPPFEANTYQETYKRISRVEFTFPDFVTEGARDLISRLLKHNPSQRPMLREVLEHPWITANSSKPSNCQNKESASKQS
How it was run: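 Radiometric activity assays in a panel of 327 human recombinant kinases, each run in duplicate at one inhibitor concentration. Activity remaining is expressed as percent of vehicle control, and percent inhibition is calculated as 100% minus percent activity remaining.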

[4] = target: Mitogen-activated protein kinase 1 (Homo sapiens) (UniProt P28482); assay: Inhibition of human recombinant Erk2 at 15 nM in presence of ATP by radiometric assay relative to control
Sequence of Mitogen-activated protein kinase 1 (Homo sapiens) (P28482 whole entry): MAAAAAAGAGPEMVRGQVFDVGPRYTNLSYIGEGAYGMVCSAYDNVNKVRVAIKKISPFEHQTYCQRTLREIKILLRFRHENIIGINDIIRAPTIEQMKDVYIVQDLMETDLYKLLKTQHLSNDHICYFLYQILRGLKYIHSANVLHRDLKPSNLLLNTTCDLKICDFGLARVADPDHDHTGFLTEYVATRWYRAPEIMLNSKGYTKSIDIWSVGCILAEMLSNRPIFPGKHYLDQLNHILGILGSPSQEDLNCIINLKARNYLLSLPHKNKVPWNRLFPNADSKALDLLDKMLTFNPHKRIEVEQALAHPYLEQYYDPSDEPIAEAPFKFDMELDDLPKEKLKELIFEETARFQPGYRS

[5] = target: Vascular endothelial growth factor receptor 2 (Homo sapiens) (UniProt P35968); assay: Inhibition of human recombinant KDR at 15 nM related to control ULK1
[6] = target: T3, Ephrin type-B receptor 3 (Homo sapiens) (UniProt P54753); assay: Inhibition of human recombinant EphB3 at 500 nM related to control ULK1
T3 sequence (whole entry): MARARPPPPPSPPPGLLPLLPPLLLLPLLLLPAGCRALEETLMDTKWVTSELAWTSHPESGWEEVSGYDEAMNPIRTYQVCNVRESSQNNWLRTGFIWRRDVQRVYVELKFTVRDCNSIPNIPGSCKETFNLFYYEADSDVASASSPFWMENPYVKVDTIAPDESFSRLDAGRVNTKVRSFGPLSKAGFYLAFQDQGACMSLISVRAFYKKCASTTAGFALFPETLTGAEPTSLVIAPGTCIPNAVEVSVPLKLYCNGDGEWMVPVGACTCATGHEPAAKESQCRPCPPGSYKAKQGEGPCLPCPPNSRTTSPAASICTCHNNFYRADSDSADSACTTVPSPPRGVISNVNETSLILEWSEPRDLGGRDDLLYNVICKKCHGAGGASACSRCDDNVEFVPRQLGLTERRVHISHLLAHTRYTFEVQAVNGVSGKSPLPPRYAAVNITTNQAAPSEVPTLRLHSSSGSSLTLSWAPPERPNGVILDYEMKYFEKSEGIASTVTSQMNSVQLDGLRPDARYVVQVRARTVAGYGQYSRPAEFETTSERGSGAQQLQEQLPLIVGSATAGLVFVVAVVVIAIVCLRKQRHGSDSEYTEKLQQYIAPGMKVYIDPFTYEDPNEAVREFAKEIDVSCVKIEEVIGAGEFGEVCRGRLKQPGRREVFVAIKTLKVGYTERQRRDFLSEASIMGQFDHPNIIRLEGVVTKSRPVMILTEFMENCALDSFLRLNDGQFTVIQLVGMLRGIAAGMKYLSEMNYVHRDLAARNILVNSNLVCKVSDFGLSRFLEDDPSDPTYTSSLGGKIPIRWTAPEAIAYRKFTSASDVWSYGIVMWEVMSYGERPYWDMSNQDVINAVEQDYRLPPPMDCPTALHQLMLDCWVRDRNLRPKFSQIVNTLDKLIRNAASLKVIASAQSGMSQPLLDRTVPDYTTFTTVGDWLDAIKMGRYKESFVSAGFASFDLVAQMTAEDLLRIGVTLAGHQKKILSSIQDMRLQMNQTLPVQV

[7] = target: Calcium/calmodulin-dependent protein kinase type II subunit delta (Homo sapiens) (UniProt Q13557); assay: Inhibition of human recombinant CaMK2d at 500 nM in presence of ATP by radiometric assay relative to control
Sequence of Calcium/calmodulin-dependent protein kinase type II subunit delta (Homo sapiens) (Q13557 whole entry): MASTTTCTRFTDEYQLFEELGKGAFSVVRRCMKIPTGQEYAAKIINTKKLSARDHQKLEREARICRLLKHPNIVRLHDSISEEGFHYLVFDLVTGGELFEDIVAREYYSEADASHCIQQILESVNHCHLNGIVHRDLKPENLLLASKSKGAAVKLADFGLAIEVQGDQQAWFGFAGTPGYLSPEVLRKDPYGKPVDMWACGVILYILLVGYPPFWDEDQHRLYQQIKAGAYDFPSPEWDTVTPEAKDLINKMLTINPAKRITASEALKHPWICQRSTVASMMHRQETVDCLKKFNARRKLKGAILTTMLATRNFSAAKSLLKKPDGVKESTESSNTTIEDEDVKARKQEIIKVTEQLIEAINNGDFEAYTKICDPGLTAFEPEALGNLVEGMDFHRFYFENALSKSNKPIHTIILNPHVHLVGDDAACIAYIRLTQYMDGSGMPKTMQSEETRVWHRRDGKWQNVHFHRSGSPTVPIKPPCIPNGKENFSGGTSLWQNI

[8] = target: T4, Mitogen-activated protein kinase 12 (Homo sapiens) (UniProt P53778); assay: Inhibition of human recombinant p38gamma at 500 nM related to control ULK1
T4 sequence (whole entry): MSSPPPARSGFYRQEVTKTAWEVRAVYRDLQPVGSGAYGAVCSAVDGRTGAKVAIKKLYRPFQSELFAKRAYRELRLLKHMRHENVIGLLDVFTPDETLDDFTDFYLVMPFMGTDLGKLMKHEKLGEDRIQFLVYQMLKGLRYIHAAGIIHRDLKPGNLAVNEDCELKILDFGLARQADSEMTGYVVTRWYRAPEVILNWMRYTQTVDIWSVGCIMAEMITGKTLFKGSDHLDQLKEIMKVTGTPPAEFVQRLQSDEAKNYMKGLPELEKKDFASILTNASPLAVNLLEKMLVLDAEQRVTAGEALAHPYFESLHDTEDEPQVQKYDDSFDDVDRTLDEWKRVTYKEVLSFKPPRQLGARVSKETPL

[9] = target: Serine/threonine-protein kinase B-raf (Homo sapiens) (UniProt P15056); assay: Inhibition of human recombinant BRAF at 500 nM in presence of ATP by radiometric assay relative to control
Sequence of Serine/threonine-protein kinase B-raf (Homo sapiens) (P15056 whole entry): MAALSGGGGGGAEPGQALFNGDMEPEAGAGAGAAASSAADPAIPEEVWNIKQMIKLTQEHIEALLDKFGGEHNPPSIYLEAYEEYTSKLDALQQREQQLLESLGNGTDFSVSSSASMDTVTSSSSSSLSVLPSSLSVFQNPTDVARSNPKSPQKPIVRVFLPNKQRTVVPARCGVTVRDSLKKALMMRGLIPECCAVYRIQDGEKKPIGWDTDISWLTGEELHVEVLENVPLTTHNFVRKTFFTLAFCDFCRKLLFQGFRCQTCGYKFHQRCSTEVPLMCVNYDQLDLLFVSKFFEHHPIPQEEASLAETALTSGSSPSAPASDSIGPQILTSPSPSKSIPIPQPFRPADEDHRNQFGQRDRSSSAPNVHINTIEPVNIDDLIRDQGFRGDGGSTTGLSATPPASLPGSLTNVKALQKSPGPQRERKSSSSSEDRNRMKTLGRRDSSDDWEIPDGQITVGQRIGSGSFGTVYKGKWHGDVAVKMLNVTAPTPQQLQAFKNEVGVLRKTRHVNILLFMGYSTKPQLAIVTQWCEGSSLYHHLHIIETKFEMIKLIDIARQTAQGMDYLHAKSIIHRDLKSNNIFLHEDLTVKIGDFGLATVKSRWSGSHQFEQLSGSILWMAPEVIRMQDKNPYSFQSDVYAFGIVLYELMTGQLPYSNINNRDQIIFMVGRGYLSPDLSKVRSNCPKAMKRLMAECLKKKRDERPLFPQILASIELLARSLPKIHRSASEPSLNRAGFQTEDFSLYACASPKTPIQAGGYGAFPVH
How it was run: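 Part of a radiometric in vitro activity panel of 327 recombinant human kinases. Each kinase was tested in duplicate at one inhibitor concentration. Activity remaining was expressed as a percentage of the vehicle control, and percent inhibition was taken as 100 minus that value.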

Work on `O=C(N[C@@H](C1CC1)C(F)(F)F)c1cc(-c2cnn3cc(-c4ccc(F)cc4)cnc23)cs1` yielded an inhibition [1] of 0%, an inhibition [2] of 0% and a fold change (FC) [3] of 0.3.
`CC(C)[C@H](NC(=O)c1cc(-c2cnn3cc(-c4ccc(OCCN5CCCCC5)cc4)cnc23)cs1)C(F)(F)F` was tested, and the inhibition [4] was 0% and the fold change (FC) [5] was 0.23.
`CNC(=O)c1ccccc1Oc1nc(Nc2cc(OC)c(OC)c(OC)c2)ncc1Br` showed a fold change (FC) [6] of 0, an inhibition [7] of 9% and a fold change (FC) [8] of 0. For the same molecule, the inhibition [9] was 8%.
